According to PubChem BioAssay:
Active and inactive are the calls of the source.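 Rule for the calls, unless noted: active = viability at or under a set limit in both replicates, limit being median viability minus 3 SD (cut at about 48% in these data, passing the limit was not always enough); inconclusive = at or under the limit in just one replicate; inactive = at or above the limit in both replicates.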

What was measured:
[1] = reducers of endogenous Her2 protein level, primary screen, SKBR3 breast tumor cells, AlphaScreen, ATP viability (AID 461;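 active = Her2 level under about 52% in both replicate screens, with viability over 70% of control, limit read from the data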;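 for Her2 level: lower value means less Her2 protein in the cells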;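 for viability: percent of carrier control wells set as 100% viability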); conditions: 18-24 h, measured here: SKBR3 viability, ATP luminescence, at 10 µM
[2] = molecular target: Receptor tyrosine-protein kinase erbB-2 (Homo sapiens) (UniProt P04626); experiment: as above; conditions: 18-24 h, at 10 µM, stronger effect = lower value
Chain of Receptor tyrosine-protein kinase erbB-2 (Homo sapiens) (P04626 whole entry, looked up): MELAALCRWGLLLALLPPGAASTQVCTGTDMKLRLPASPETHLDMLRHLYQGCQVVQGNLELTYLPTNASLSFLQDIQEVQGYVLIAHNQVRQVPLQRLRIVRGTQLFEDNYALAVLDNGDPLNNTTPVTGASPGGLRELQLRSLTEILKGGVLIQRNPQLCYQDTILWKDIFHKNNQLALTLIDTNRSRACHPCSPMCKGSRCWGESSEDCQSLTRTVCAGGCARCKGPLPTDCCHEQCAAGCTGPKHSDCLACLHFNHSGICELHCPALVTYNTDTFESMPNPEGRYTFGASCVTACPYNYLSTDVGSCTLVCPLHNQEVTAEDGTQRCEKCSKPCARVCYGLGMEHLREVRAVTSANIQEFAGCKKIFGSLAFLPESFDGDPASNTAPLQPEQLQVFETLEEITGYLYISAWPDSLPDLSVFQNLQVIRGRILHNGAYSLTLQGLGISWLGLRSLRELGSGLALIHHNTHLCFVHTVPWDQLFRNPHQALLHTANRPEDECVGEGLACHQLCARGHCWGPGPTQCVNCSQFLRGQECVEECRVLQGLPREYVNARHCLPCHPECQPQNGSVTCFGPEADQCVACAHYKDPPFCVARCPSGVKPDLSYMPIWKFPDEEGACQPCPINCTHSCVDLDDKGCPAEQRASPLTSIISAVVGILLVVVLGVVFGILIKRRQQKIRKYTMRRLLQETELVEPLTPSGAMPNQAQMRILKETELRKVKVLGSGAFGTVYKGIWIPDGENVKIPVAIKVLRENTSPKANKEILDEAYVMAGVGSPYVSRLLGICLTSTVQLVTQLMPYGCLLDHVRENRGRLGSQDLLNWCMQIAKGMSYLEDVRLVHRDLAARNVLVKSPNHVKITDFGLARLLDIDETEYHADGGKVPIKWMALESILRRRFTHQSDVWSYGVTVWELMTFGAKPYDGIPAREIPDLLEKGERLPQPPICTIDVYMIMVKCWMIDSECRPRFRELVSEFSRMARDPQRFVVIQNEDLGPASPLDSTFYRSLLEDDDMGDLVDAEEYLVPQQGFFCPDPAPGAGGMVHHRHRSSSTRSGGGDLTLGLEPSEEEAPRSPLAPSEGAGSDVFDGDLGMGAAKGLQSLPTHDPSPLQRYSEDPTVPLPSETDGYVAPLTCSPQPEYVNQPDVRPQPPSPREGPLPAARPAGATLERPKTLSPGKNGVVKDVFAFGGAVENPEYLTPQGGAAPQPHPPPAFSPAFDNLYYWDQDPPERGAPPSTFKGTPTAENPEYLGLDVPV

[3] = SK-BR-3 cell growth inhibitors, pilot screen, 24 h, human (AID 572;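 active = viability at or below 10% of carrier control in both of two separate runs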;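 note: compound exposure lasted between 18 and 24 h rather than exactly 24 h; 100% = carrier-treated control wells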); conditions: SK-BR-3 viability, CellTiter-Glo luminescence, at 10 µM, stronger effect = lower value
[4] = HUVEC growth inhibition – cell-based, human, primary screen (AID 575;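 active = viability at or below 30% in both replicate assays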;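 note: 100% = median of untreated cell wells with 0.1% DMSO on each plate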); conditions: HUVEC proliferation, CellTiter-Glo luminescence, 72 h; at 10 µM; stronger effect = lower value
In short: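 Test system: primary human umbilical vein endothelial cells; medium: endothelial basal medium with 2% FBS plus growth supplements; dosing: 10 µM compound only; times: 72 h treatment at 37 °C; signal: CTG luminescence; read-out: % viability relative to median vehicle-well signal on each plate; control set: vehicle and MePR control wells; plate: 384-well, collagen-coated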

[5] = growth inhibitors of H69AR lung tumor, primary screen, human, duplicate replicates (AID 580); conditions: H69AR lung tumor cells viability, ATP luminescence, 72 h; at 10 µM; stronger effect = lower value;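 note: 100% = mean luminescence of untreated wells and 0% = no signal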
[6] = reversal of MRP1-mediated doxorubicin resistance, pilot screen, H69AR cells, doxorubicin co-treatment (AID 601;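 active = viability loss from added drug above about 55%, and viability with drug at most 40%, in both replicates, limit read from the data, passing the limit was not always enough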); conditions: CellTiter-Glo, 72 h, at 10 µM; for differential viability (reversal): stronger effect = higher value
[7] = 384-well plate pilot, post-Golgi transport modulator project, inhibition of yeast transport mutant growth (AID 636; in the data active = inhibition above about 31%); conditions: absorbance 615 nm, about 18 h, stronger effect = higher value
[8] = growth suppression of yeast trafficking mutant, preliminary HTS, modulators of trafficking downstream of Golgi apparatus project, 1536-format plate, OD 615 nm (AID 637; in the data active = inhibition above about 30%); conditions: yeast transport mutant growth, absorbance 615 nm, 18 h; stronger effect = higher value
[9] = H69AR cells + 2 uM doxorubicin, measured here: viability with 2 uM doxorubicin, stronger effect = lower value
[10] = H69AR cells, compound alone cytotoxicity

| Structure (SMILES) | viability [1] [%] | Her2 level [2] | viability [3] | viability [4] | viability [5] | differential viability (reversal) ([6]; H69AR cells + 2 uM doxorubicin) | viability [6, 9] [%] | viability [6, 10] [%] | inhibition [7] | inhibition [8] |
| --- | --- | --- | --- | --- | --- | --- | --- | --- | --- | --- |
| CCC(Sc1ccc(C(=O)O)cc1)C(=O)O (stereo not given) | 86.5 | 96% (inactive) | 86.5% (inactive) | 95.2% (inactive) | 93.9% (inactive) | 3.74% (inactive) | 90.2 | 93.9 | -1.97% (inactive) | -10% (inactive) |
| CC1=C(C(=O)NCc2ccco2)C2(CCC(C)CC2)OC1=O (stereo not given) | 89.5 | 100% (inactive) | 89.5% (inactive) | 94% (inactive) | 84% (inactive) | -0.86% (inactive) | 84.8 | 84 | -4% (inactive) | -5.74% (inactive) |
| CCC(C)N=C1SCC(C)(/C=N/O)S1 (stereo not given) | 97 | 88.5% (inactive) | 97% (inactive) | 116% (inactive) | 104% (inactive) | 7.86% (inactive) | 95.8 | 104 | -2.37% (inactive) | -0.98% (inactive) |
| c1ccc(CN2C3=NCCCN3c3ccccc32)cc1 | 79 | 84% (inactive) | 79% (inactive) | 82.9% (inactive) | 91.2% (inactive) | 8.3% (inactive) | 83 | 91.2 | -1.43% (inactive) | -3.65% (inactive) |
| Cc1ccc(NC(=O)c2ccccc2O)cc1 | 93.5 | 87.5% (inactive) | 93.5% (inactive) | 86.9% (inactive) | 89.2% (inactive) | -0.22% (inactive) | 89.4 | 89.2 | -1.49% (inactive) | -2.7% (inactive) |
| CCCC(C)C(=O)Nc1ccc(C(N)=O)cc1 (stereo not given) | 95 | 93.5% (inactive) | 95% (inactive) | 96% (inactive) | 93.1% (inactive) | 7.36% (inactive) | 85.7 | 93.1 | -5.81% (inactive) | -1.33% (inactive) |
| Cc1cc2c(cc(C(=O)NCc3cccnc3)n2Cc2ccc(Cl)cc2)o1 | 92 | 68.5% (inactive) | 92% (inactive) | 103% (inactive) | 98.2% (inactive) | -0.245% (inactive) | 98.5 | 98.2 | -1.45% (inactive) | -3.33% (inactive) |
| O=C(Nc1ccc2c(c1)OCO2)c1cc2ncc(Br)cn2n1 | 101 | 104% (inactive) | 101% (inactive) | 84.8% (inactive) | 86.8% (inactive) | -17.3% (inactive) | 104 | 86.8 | -4.67% (inactive) | -0.16% (inactive) |
| CC(=O)Nc1c(O)nc(SCC(=O)Nc2nnc(CC(C)C)s2)[nH]c1=O | 86.5 | 99.5% (inactive) | 86.5% (inactive) | 98.2% (inactive) | 93.6% (inactive) | -8.89% (inactive) | 102 | 93.6 | 3.2% (inactive) | 22.4% (inactive) |
| COC(=O)C(C)Oc1ccc2c3c(c(=O)oc2c1)CCCCC3 (stereo not given) | 90 | 94.5% (inactive) | 90% (inactive) | 93.7% (inactive) | 103% (inactive) | 10.5% (inactive) | 92.8 | 103 | 1.05% (inactive) | 5.74% (inactive) |
| O=C1NC(c2ccco2)Nc2ccccc21 (stereo not given) | 82.5 | 85.5% (inactive) | 82.5% (inactive) | 107% (inactive) | 97.8% (inactive) | 7.01% (inactive) | 90.8 | 97.8 | 0.55% (inactive) | -6.98% (inactive) |
| Cc1ccc(NC(=O)CCN2CCc3ccccc3C2)cc1 | 91.5 | 92.5% (inactive) | 91.5% (inactive) | 109% (inactive) | 99.7% (inactive) | -0.975% (inactive) | 101 | 99.7 | -5.21% (inactive) | -4.92% (inactive) |
| O=C(COc1ccccc1Cl)NCc1ccco1 | 89.5 | 78.5% (inactive) | 89.5% (inactive) | 103% (inactive) | 107% (inactive) | 15.4% (inactive) | 91.6 | 107 | -0.81% (inactive) | -3.93% (inactive) |
| O=S(=O)(NCC(c1cccnc1)N1CCN(c2ccccc2)CC1)c1cc(F)ccc1F (stereo not given) | 98.5 | 87% (inactive) | 98.5% (inactive) | 81.5% (inactive) | 86.4% (inactive) | -8.3% (inactive) | 94.7 | 86.4 | 5.19% (inactive) | 92% (active) |
| COC(=O)C1(C)NC(c2ccco2)C2C(=O)N(c3ccc(C)cc3)C(=O)C21 (stereo not given) | 106 | 95% (inactive) | 106% (inactive) | 96.6% (inactive) | 91.5% (inactive) | -3% (inactive) | 94.5 | 91.5 | -5.27% (inactive) | -3.83% (inactive) |
| CCC(=O)c1ccc(OCC(O)CN2CCN(S(=O)(=O)N3CCCCC3)CC2)cc1 (stereo not given) | 91 | 82% (inactive) | 91% (inactive) | 105% (inactive) | 110% (inactive) | 18.1% (inactive) | 92.2 | 110 | -3.33% (inactive) | 3.44% (inactive) |

| Structure (SMILES) | viability [1] [%] | Her2 level [2] | viability [3] | viability [4] | viability [5] | differential viability (reversal) ([6]; H69AR cells + 2 uM doxorubicin) | viability [6, 9] [%] | viability [6, 10] [%] | inhibition [7] | inhibition [8] |
| --- | --- | --- | --- | --- | --- | --- | --- | --- | --- | --- |
| O=C(NCCCN1CCOCC1)C1CC(=O)N(CCc2ccccc2)C1 (stereo not given) | 104 | 89% (inactive) | 104% (inactive) | 84.1% (inactive) | 94.8% (inactive) | 7.94% (inactive) | 86.9 | 94.8 | -3.68% (inactive) | -1.29% (inactive) |
| O=C(NCCN1CCOCC1)c1ccc2c(c1)N(Cc1ccccc1)C(=O)CS2 | 89.5 | 111% (inactive) | 89.5% (inactive) | 97.8% (inactive) | 99.4% (inactive) | 4.81% (inactive) | 94.6 | 99.4 | 0.67% (inactive) | -0.32% (inactive) |
| CCCn1c(SCC(=O)N2CCc3ccccc3C2)nc2c1c(=O)n(C)c(=O)n2C | 78.5 | 128% (inactive) | 78.5% (inactive) | 91.2% (inactive) | 84.9% (inactive) | 2.96% (inactive) | 81.9 | 84.9 | 0.26% (inactive) | 9% (inactive) |
| COc1cccc(OCc2nc3c4cnn(-c5ccccc5)c4ncn3n2)c1 | 97.5 | 99.5% (inactive) | 97.5% (inactive) | 80.1% (inactive) | 67.8% (inactive) | -20.5% (inactive) | 88.3 | 67.8 | -2.24% (inactive) | 3.44% (inactive) |
| c1nnc(NC2=NCCCCC2)s1 | 91.5 | 112% (inactive) | 91.5% (inactive) | 109% (inactive) | 101% (inactive) | 2.23% (inactive) | 98.5 | 101 | -2.16% (inactive) | -7.5% (inactive) |
| Cc1c(C(=O)NCc2cccnc2)oc2ccc(S(=O)(=O)N3CCCCC3)cc12 | 71.5 | 89% (inactive) | 71.5% (inactive) | 65.6% (inactive) | 70.5% (inactive) | -20.9% (inactive) | 91.4 | 70.5 | -0.39% (inactive) | 4.1% (inactive) |
| CCOC(=O)Nc1ccc2c(CN3C(=O)NC4(CCCC4)C3=O)cc(=O)oc2c1 | 89.5 | 92.5% (inactive) | 89.5% (inactive) | 89.2% (inactive) | 88.3% (inactive) | -1.09% (inactive) | 89.4 | 88.3 | -6.58% (inactive) | -0.16% (inactive) |
| O=C(NCCc1ccccc1)C1CCN(S(=O)(=O)N2CCC3(CC2)OCCO3)CC1 | 102 | 88.5% (inactive) | 102% (inactive) | 88.5% (inactive) | 99.3% (inactive) | 10.9% (inactive) | 88.4 | 99.3 | -2.37% (inactive) | 0.16% (inactive) |
| COc1ccc(S(=O)(=O)NCC(=O)N(CC(=O)NCC2CCCO2)c2ccccc2C)cc1 (stereo not given) | 123 | 82% (inactive) | 123% (inactive) | 107% (inactive) | 83.4% (inactive) | 7.01% (inactive) | 76.4 | 83.4 | -3.73% (inactive) | -0.32% (inactive) |
| Cc1c(C(=O)OC2CCCCC2)[nH]c2c1C(=O)CC(C)(C)C2 | 82.5 | 116% (inactive) | 82.5% (inactive) | 48.8% (inactive) | 78.8% (inactive) | -3.71% (inactive) | 82.5 | 78.8 | -3.55% (inactive) | -17.5% (inactive) |
| Cc1ccc(S(=O)(=O)Cc2ccc(C(=O)NCc3ccc4c(c3)OCO4)o2)cc1 | 98 | 84% (inactive) | 98% (inactive) | 84.7% (inactive) | 94.1% (inactive) | 6.79% (inactive) | 87.3 | 94.1 | -3.29% (inactive) | -4.76% (inactive) |
| CC(C)COC(=O)C1[C@H]2C(=O)N(Cc3cccs3)C[C@]23C=C[C@H]1O3 (stereo not given in full) | 102 | 109% (inactive) | 102% (inactive) | 110% (inactive) | 91.1% (inactive) | 1.3% (inactive) | 89.8 | 91.1 | -4.29% (inactive) | -2.33% (inactive) |
| O=C(Nc1ccccc1N1CCN(C(=O)c2ccc(Cl)cc2)CC1)c1cc2ccccc2o1 | 69.5 | 79.5% (inactive) | 69.5% (inactive) | 67.8% (inactive) | 85.5% (inactive) | 22.9% (inactive) | 62.6 | 85.5 | 2.53% (inactive) | 0.81% (inactive) |
| CCC(C)c1ccc(NC(=O)c2cccnc2)cc1 (stereo not given) | 93 | 106% (inactive) | 93% (inactive) | 81.6% (inactive) | 92.5% (inactive) | 5.06% (inactive) | 87.4 | 92.5 | -0.54% (inactive) | -1.64% (inactive) |
| CCNC(=O)Cn1cnc2c1c(=O)n(C)c(=O)n2C | 108 | 108% (inactive) | 108% (inactive) | 112% (inactive) | 96.2% (inactive) | -1.97% (inactive) | 98.2 | 96.2 | -4.74% (inactive) | 5.25% (inactive) |
| Cc1cc(OC(=O)N2CCOCC2)cc(C)c1Cl | 93.5 | 94.5% (inactive) | 93.5% (inactive) | 88.7% (inactive) | 105% (inactive) | 19.9% (inactive) | 84.9 | 105 | -3.55% (inactive) | -6.35% (inactive) |
